From ChEMBL document CHEMBL4152346, “Sulfonamido-2-arylbenzoxazole GroEL/ES Inhibitors as Potent Antibacterials against Methicillin-Resistant Staphylococcus aureus (MRSA)” (J Med Chem, 2018)
pEC50, pIC50, pKd: −log10 of the molar value. Active and inactive are the calls of the source.

What was measured:
[1] = biological target: HSP60/HSP10 (Homo sapiens, UniProt P10809); experiment: Inhibition of human N-terminal octa-His-tagged HSP60 expressed in Escherichia coli Rosetta(DE3) pLysS/human HSP10 expressed in Escherichia coli Rosetta(DE3) assessed as reduction in HSP60/HSP10-mediated denatured MDH refolding by measuring MDH enzyme activity using sodium mesoxalate as substrate after 40 to 60 mins by spectrometric analysis
HSP60/HSP10, sequence (P10809 whole entry): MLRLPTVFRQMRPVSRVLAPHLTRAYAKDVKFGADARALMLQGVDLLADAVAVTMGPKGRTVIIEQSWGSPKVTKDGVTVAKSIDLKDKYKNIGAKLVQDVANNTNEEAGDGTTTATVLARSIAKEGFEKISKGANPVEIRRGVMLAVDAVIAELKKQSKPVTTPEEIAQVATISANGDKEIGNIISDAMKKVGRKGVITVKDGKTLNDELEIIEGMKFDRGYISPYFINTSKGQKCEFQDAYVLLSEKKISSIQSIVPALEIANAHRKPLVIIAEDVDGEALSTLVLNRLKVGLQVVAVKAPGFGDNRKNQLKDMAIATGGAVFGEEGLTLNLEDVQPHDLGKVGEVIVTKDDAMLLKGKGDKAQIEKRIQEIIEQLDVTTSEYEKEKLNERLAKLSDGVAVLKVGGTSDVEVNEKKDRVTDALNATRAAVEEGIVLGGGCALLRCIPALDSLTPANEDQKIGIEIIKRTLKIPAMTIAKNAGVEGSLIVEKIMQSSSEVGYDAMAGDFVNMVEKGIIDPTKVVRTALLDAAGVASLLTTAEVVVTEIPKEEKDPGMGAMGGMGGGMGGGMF
HSP60/HSP10, sequence (P61604 whole entry, further chain): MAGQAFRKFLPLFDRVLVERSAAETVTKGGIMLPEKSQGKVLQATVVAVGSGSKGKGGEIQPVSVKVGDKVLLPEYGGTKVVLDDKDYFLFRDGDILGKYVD
Procedure, shortened: (§1)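 Chaperonin-mediated refolding of denatured MDH, coupled to MDH enzymatic activity as the reporter. Human HSP60/10 (HSP60 without its 26-residue mitochondrial signal peptide) or E. coli GroEL/ES was used, with GroEL tetradecamer at 50 nM (700 nM subunits) during the refolding cycle. IC50s from replicate dose-response curves were averaged as logs after ROUT outlier removal.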

[2] = tested on: Staphylococcus aureus; experiment: Antibacterial activity against multidrug resistant Staphylococcus aureus ATCC BAA-44 after 6 to 8 hrs; type: functional, organism-based
[3] = Inhibition of refolded MDH (unknown origin) preincubated with Escherichia coli GroEL/GroES for 45 mins using sodium mesoxalate as substrate by spectrometric analysis; set-up: species or system Homo sapiens; procedure, shortened: as §1
[4] = biological target: T1, Thiosulfate sulfurtransferase (Homo sapiens, UniProt Q16762); experiment: Inhibition of refolded rhodanese (unknown origin) preincubated with Escherichia coli GroEL/GroES for 60 mins by measuring […] after 20 to 40 mins by spectrometric analysis
T1 sequence (Q16762 whole entry): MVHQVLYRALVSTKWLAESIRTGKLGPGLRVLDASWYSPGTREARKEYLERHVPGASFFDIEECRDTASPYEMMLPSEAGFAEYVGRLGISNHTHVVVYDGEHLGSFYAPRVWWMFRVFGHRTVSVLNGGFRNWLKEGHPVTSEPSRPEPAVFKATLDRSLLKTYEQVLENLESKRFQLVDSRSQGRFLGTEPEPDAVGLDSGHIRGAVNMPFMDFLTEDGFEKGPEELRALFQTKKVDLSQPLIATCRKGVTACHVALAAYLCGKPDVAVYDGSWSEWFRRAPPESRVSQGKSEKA

[5] = Cytotoxicity against human THLE3 cells after 48 hrs by Alamar blue assay; type: cell-based
Procedure, shortened: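 THLE-3 cells, grown in BEBM with the BEGM kit and 10% FBS, were seeded at 1,500 cells/well and allowed 24 h at 37°C, 5% CO2. Compounds were then added at 100 µM to 46 nM final (3-fold steps, 0.1% DMSO) for 48 h. […] CC50 is the log-average of at least triplicate runs.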

[6] = tested on: Acinetobacter baumannii; experiment: Antibacterial activity against Acinetobacter baumannii ATCC 19606 after 24 hrs; type: functional, organism-based; details: for Activity: ATCC 19606 = CIP 70.34 = JCM 6841
Procedure, shortened: (§2)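 Stagnant liquid-culture proliferation assay at 37°C in broth cation-adjusted with 25 mg/L Ca²⁺ and 12.5 mg/L Mg²⁺, with compounds stamped into the wells. […] OD600 turbidity was read at 6–8 h (K. pneumoniae, E. cloacae, P. aeruginosa) or 24 h (A. baumannii). EC50 came from non-linear regression, averaged in log form over replicates.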

[7] = tested on: Pseudomonas aeruginosa; experiment: Antibacterial activity against Pseudomonas aeruginosa ATCC 10145 after 6 to 8 hrs; type: functional, organism-based; procedure, shortened: as §2
[8] = tested on: Klebsiella pneumoniae; experiment: Antibacterial activity against Klebsiella pneumoniae ATCC 13883 after 6 to 8 hrs; type: functional, organism-based; procedure, shortened: as §2
[9] = tested on: Enterobacter cloacae; experiment: Antibacterial activity against Enterobacter cloacae subsp. cloacae ATCC 13047 after 6 to 8 hrs; type: functional, organism-based; procedure, shortened: as §2
[10] = biological target: T2, E. coli GroEL/ES (Escherichia coli, UniProt P0A6F5); experiment: (§3) Inhibition of Escherichia coli GroEL expressed in Escherichia coli DH5alpha/Escherichia coli GroES expressed in Escherichia coli BL21 (DE3) assessed as reduction in GroEL/GroES-mediated denatured rhodanese refolding by measuring rhodanese enzyme activity after 45 mins by spectrometric analysis
T2 sequence (P0A6F5 whole entry, looked up): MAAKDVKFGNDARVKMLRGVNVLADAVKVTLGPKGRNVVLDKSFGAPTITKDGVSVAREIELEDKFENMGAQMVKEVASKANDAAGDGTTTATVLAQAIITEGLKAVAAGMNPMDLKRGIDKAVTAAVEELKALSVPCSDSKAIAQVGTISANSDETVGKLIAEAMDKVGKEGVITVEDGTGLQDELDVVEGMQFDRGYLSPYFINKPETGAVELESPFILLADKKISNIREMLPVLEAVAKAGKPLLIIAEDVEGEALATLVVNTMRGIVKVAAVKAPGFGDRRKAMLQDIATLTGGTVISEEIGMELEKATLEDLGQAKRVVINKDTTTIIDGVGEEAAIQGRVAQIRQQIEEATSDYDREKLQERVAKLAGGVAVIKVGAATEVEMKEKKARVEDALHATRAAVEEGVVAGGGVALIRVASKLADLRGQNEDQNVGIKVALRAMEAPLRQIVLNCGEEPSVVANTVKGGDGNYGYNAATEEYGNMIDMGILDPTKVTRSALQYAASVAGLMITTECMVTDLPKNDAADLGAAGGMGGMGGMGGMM
Procedure, shortened: (§4)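 Coupled refolding assay: denatured rhodanese or MDH refolded by GroEL/ES (50 nM GroEL tetradecamer, 700 nM subunits), read-out via enzymatic activity of refolded substrate; counter-screened against native enzyme activity. IC₅₀ as back-calculated mean of log-transformed replicate values.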

[11] = Selectivity index, ratio of CC50 for human THLE3 cells to EC50 for multidrug resistant Staphylococcus aureus ATCC BAA-44; type: toxicity; details: read-out: Ratio CC50/EC50
[12] = biological target: T2, E. coli GroEL/ES; experiment: as §3, with “coliDH5alpha/Escherichia” for “coli DH5alpha/Escherichia”, “MDH” for “rhodanese”, “activity using sodium mesoxalate as substrate” for “activity”, “20 to 40” for “45”; procedure, shortened: as §4
[13] = Binding affinity to Escherichia coli GroEL expressed in Escherichia coli DH5alpha by ITC assay
Procedure, shortened: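 ITC at 20°C: 400 µM GroEL (monomer) in syringe titrated into 50 µM compound in cell, matched buffer 20 mM HEPES pH 7.4, 50 mM KCl, 10 mM MgCl₂, 1% DMSO; 0.4 µL first injection discarded, then 2.0 µL injections at 3-min intervals, 600 rpm. Single-site fit gave Kd, n, ΔH, ΔS; five or six replicates.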

[14] = tested on: Staphylococcus aureus; experiment: Antibacterial activity against multidrug resistant Staphylococcus aureus ATCC BAA-44 at >100 uM passaged for 12 days in fresh liquid media supplemented with compound followed by re-culturing for 24 hrs on agar and another 24 hrs in liquid medium; type: functional, organism-based
Procedure, shortened: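 After 12-day serial passage under compound, resistant culture regrown without inhibitor 24 h on agar then 24 h in liquid medium, then retested for growth inhibition; % growth inhibition averaged (±SD) from 4 replicates.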

[15] = tested on: Staphylococcus aureus; experiment: Antibacterial activity against multidrug resistant Staphylococcus aureus ATCC BAA-44 at >100 uM passaged for 12 days in fresh liquid media supplemented with compound; type: functional, organism-based

O=S(=O)(Nc1ccc(-c2nc3cc(NS(=O)(=O)c4ccc(Cl)s4)ccc3o2)cc1)c1ccc(Cl)c(C(F)(F)F)c1 showed a pIC50 [1] of 5.21, a pEC50 [2] of 5.70 and a pIC50 [3] of under 4.20. For the same molecule, the pIC50 [4] was under 4.00, the CC50 at 48 h [5] was 22 µM and the pEC50 ([6]; ATCC 19606 = CIP 70.34 = JCM 6841, 24 h) was 4.43.
For O=S(=O)(Nc1ccc2oc(-c3ccc(NS(=O)(=O)c4ccc(Cl)s4)cc3)nc2c1)c1ccc(Cl)c(C(F)(F)F)c1, the pIC50 [1] was 5.62, the pEC50 [2] was 5.66 and the pIC50 [3] was 4.40. For the same molecule, the pIC50 [4] was under 4.00 and the CC50 at 48 h [5] was 27 µM.
For O=[N+]([O-])c1ccc(S(=O)(=O)Nc2ccc(-c3nc4cc(NS(=O)(=O)c5ccc([N+](=O)[O-])cc5)ccc4o3)cc2)cc1, the pIC50 [1] was 4.29, the pEC50 [2] was 5.14 and the Activity [7] was “inactive”. For the same molecule, the Activity [8] was “inactive”, the pIC50 [3] was under 4.20 and the pIC50 [4] was under 4.00. The CC50 at 48 h [5] was 47 µM, the Activity [9] was “inactive” and the Activity [6] was “inactive”.
In the case of O=S(=O)(Nc1ccc2oc(-c3ccc(NS(=O)(=O)c4ccc(Cl)s4)cc3)nc2c1)c1ccc(Cl)c(Cl)c1, the pIC50 [1] was 5.33, the pEC50 [2] was 6.28 and the pIC50 [10] was 5.19. It also gave a selectivity ratio [11] of 46, a pIC50 [3] of under 4.20 and a pIC50 [4] of under 4.00. It also gave a CC50 at 48 h [5] of 24 µM and a pIC50 [12] of 5.29.
In the case of O=S(=O)(Nc1ccc(-c2nc3cc(NS(=O)(=O)c4ccc(Cl)s4)ccc3o2)cc1)c1ccc(Cl)s1, the pIC50 [1] was 5.23, the pEC50 [2] was 5.34 and the pIC50 [3] was 4.28. For the same molecule, the pIC50 [4] was under 4.00 and the CC50 at 48 h [5] was 49 µM.
In the case of NCc1ccc(S(=O)(=O)Nc2ccc3oc(-c4ccc(NS(=O)(=O)c5ccc(Cl)s5)cc4)nc3c2)cc1, the pIC50 [12] was 5.51 and the pKd [13] was 6.82.
Work on O=S(=O)(Nc1ccc2oc(-c3ccc(NS(=O)(=O)c4ccc(Cl)s4)cc3)nc2c1)c1cccc(C(F)(F)F)c1 yielded a pIC50 [1] of 5.30, a pEC50 [2] of 5.96 and a pIC50 [3] of 4.37. It also gave a pIC50 [4] of under 4.00, a CC50 at 48 h [5] of 36 µM and a pIC50 [12] of 5.17.
In the case of O=S(=O)(Nc1ccc(-c2nc3cc(NS(=O)(=O)c4cccc(C(F)(F)F)c4)ccc3o2)cc1)c1cccc(C(F)(F)F)c1, the pIC50 [1] was 4.24, the pEC50 [2] was 5.70 and the Activity [7] was “inactive”. The Activity [8] was “inactive”, the pIC50 [3] was under 4.20 and the pIC50 [4] was under 4.00. The CC50 at 48 h [5] was 24 µM, the Activity [9] was “inactive” and the Activity [6] was “inactive”.
With O=S(=O)(Nc1ccc(-c2nc3cc(NS(=O)(=O)c4ccc(Cl)s4)ccc3o2)cc1)c1cccc(C(F)(F)F)c1 the pEC50 [2] was 5.64, the pIC50 [3] was under 4.20 and the pIC50 [4] was under 4.00. It also gave a CC50 at 48 h [5] of 27 µM.
Molecule O=S(=O)(Nc1ccc2oc(-c3ccc(NS(=O)(=O)c4cccc5nonc45)cc3)nc2c1)c1ccc(Cl)s1 has a pIC50 [1] of 4.96, a pEC50 [2] of 5.35 and a pIC50 [3] of under 4.20. For the same molecule, the pIC50 [4] was 4.14 and the CC50 at 48 h [5] was 69 µM.
In the case of O=[N+]([O-])c1cc(S(=O)(=O)Nc2ccc3oc(-c4ccc(NS(=O)(=O)c5ccc(Cl)s5)cc4)nc3c2)ccc1Cl, the pIC50 [1] was 6.00, the pEC50 [2] was 6.01 and the pIC50 [10] was 6.00. It also gave a pIC50 [3] of 4.43, a pIC50 [4] of under 4.00 and a CC50 at 48 h [5] of 11 µM.
In the case of O=[N+]([O-])c1cc(S(=O)(=O)Nc2ccc(-c3nc4cc(NS(=O)(=O)c5ccc(Cl)s5)ccc4o3)cc2)ccc1Cl, the pIC50 [1] was 5.68, the pEC50 [2] was 5.77 and the pIC50 [10] was 5.70. The Activity [14] was “Active”, the selectivity ratio [11] was 10 and the pIC50 [3] was 4.47. It also gave a pIC50 [4] of 4.28, a CC50 at 48 h [5] of 17 µM and a pIC50 [12] of 5.82.
For O=S(=O)(Nc1ccc(-c2nc3cc(NS(=O)(=O)c4ccc(Cl)cc4)ccc3o2)cc1)c1ccc(Cl)cc1, the pEC50 [2] was 5.46, the Activity [7] was “inactive” and the Activity [8] was “inactive”. The pIC50 [3] was under 4.20, the pIC50 [4] was under 4.00 and the CC50 at 48 h [5] was 18 µM. The Activity [9] was “inactive” and the Activity [6] was “inactive”.
In the case of O=S(=O)(Nc1ccc(-c2nc3cc(NS(=O)(=O)c4cccc5nonc45)ccc3o2)cc1)c1cccc2nonc12, the Activity [7] was “inactive”, the Activity [8] was “inactive” and the Activity [9] was “inactive”. For the same molecule, the Activity [6] was “inactive”.
With O=S(=O)(Nc1ccc(-c2nc3cc(NS(=O)(=O)c4ccccc4Cl)ccc3o2)cc1)c1ccccc1Cl the Activity [7] was “inactive”, the Activity [8] was “inactive” and the Activity [9] was “inactive”. The Activity [6] was “inactive”.
With O=C(O)c1ccccc1S(=O)(=O)Nc1ccc(-c2nc3cc(NS(=O)(=O)c4ccccc4C(=O)O)ccc3o2)cc1 the Activity [7] was “inactive”, the Activity [8] was “inactive” and the Activity [9] was “inactive”. For the same molecule, the Activity [6] was “inactive”.
For NCc1ccc(S(=O)(=O)Nc2ccc(-c3nc4cc(NS(=O)(=O)c5ccc(Cl)s5)ccc4o3)cc2)cc1, the pEC50 [2] was 4.72, the pIC50 [10] was 5.49 and the Activity [15] was “Active”. The pIC50 [12] was 5.89 and the pKd [13] was 7.44.
In the case of N#Cc1ccc(S(=O)(=O)Nc2ccc(-c3nc4cc(NS(=O)(=O)c5ccc(C#N)cc5)ccc4o3)cc2)cc1, the Activity [7] was “inactive”, the Activity [8] was “inactive” and the Activity [9] was “inactive”. For the same molecule, the Activity [6] was “inactive”.
For O=S(=O)(Nc1ccc(-c2nc3cc(NS(=O)(=O)c4ccc(Br)cc4)ccc3o2)cc1)c1ccc(Br)cc1, the Activity [7] was “inactive”, the Activity [8] was “inactive” and the Activity [9] was “inactive”. For the same molecule, the Activity [6] was “inactive”.
For O=S(=O)(Nc1ccc2oc(-c3ccc(NS(=O)(=O)c4ccc5ncsc5c4)cc3)nc2c1)c1ccc2scnc2c1, the Activity [7] was “inactive”, the Activity [8] was “inactive” and the Activity [9] was “inactive”. For the same molecule, the Activity [6] was “inactive”.
